Redox H2O2 prof = compounds producing H2O2 with reducing agent – biochemical, NIH compound library profiling, artefact control for MLSCN library redox annotation, primary screen; DTT-dependent redox cycling H2O2, phenol red/HRP absorbance; 100% = 100 µM peroxide control, 0% = buffer; activation, % at 10 µM; 0.03% of 200,000 active; AID 878;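 active means activation of at least 50% relative to the plate's high and low controls in the primary single-dose screen; inactive means activation below 50%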;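 further: compound incubated with DTT at 0.8 mM final as the reducing agent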
T cruzi repl = blocks replication of Trypanosoma cruzi; AID 1885; inhibition, % (test concentration not listed); T. cruzi beta-gal in NIH3T3, luminescence, 90 h; 1.4% of 300,000 active;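 active means mean inhibition across valid replicates above about 55%, limit read from the data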;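 further: signal also drops with host cell toxicity which is not excluded here; 0% = plate median of DMSO wells and 100% = zero luminescence signal; higher percent means less beta-gal luminescence so fewer parasites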
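Read-out: Parasite load inhibition, % | Test system: Mouse NIH/3T3 fibroblasts infected with β-gal-expressing T. cruzi Tulahuen C4 | Amount: 5,000 cells/well | Medium: DMEM, 2% fetal bovine serum | Signal: GalScreen β-gal luminescence, detergent lysis, 60 min | Timing: 3 h attach, ≥90 h co-culture | Also added: Tulahuen C4 trypomastigotes, 5000/well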
L major viab = inhibitors of Leishmania major promastigote growth; Leishmania major promastigotes, resazurin fluorescence viability; inhibition, % at 10 µM; 9% of 200,000 active; AID 1063; in the data active means inhibition above about 50%;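 further: promastigotes grown with compound for 44 hours at 28 °C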
Lipid droplet = modulators of hepatic lipid droplet formation. 0.4% of 240,000 active. AML12 mouse hepatocytes, oleate lipid droplets, BODIPY imaging. inhibition, % at 6.5 µM;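 active means lipid droplet intensity inhibited by at least 50%, with more than 500 cells counted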
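Material: mouse AML12 hepatocyte cell line, fixed after treatment; Timing: compound with oleate, overnight; Technique: high-content imaging of BODIPY-stained droplets and DAPI nuclei; Probe or stimulus: oleate, 100 µM final; Dosing: compound at 6.5 µM only.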
MPTP block = blocks calcium-induced mitochondrial swelling; isolated mouse mitochondria, Ca2+ swelling absorbance, 30 min; inhibition, % at 10 µM; 1.4% of 360,000 active; AID 602449;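 active means inhibition of 50% or more, scaled per plate between neutral and stimulator controls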;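 further: 0% = DMSO wells given calcium and 100% = 1 mM EGTA wells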
Lipid drop inh = confirmation of inhibitors of hepatic lipid droplet formation; shares compounds with Lipid droplet; AML12 mouse hepatocytes, BODIPY lipid droplet imaging; droplets induced with 100 µM oleic acid; inhibition, % at 5.2 µM; 65% of 870 active; AID 463183;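 active means inhibition of lipid droplet metric at least 50%, with more than 300 cells in each of four replicates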;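 further: plate controls were DMSO with oleic acid for no effect and 5 µM Triacsin-C for full effect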
AML12 cytotox = toxic to AML12 mouse hepatocytes in counter-screen. z-score at 5 µM. DAPI nuclear morphology cytotoxicity imaging; active compounds read high; cells fed 100 µM oleate overnight. 3% of 870 active. shares compounds with Lipid droplet; in the data active means z-score above about 6.3;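 further: compound exposure lasted overnight at 37 °C before fixation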
AML12 tox ATP = confirmation of cytotoxicity in AML12 mouse hepatocytes | cytotoxicity, % at 50 µM | AID 463219 | AML12 mouse hepatocyte viability, ATP luminescence; cells loaded with 100 µM oleic acid | 530 tested, under 10 active | shares compounds with Lipid droplet;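 active means cytotoxicity above 50% in each of four replicates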;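 further: compound exposure lasted overnight at 37 °C before the ATP read; 0% = DMSO-treated cells and 100% = wells with no cells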
Starred values were filed as active, the others as inactive; ? = inconclusive; . = no result given. Many of the other results were omitted from the sample, so hits are more common in it than they were.

SMILES	Redox H2O2 prof	T cruzi repl	L major viab	Lipid droplet	MPTP block	Lipid drop inh	AML12 cytotox	AML12 tox ATP
c1cc[n+](CCC[n+]2ccccc2)cc1	.	-19	.	56*	0	35	-0.4	.
Cc1ccccc1-c1noc(CNC(=O)c2ccco2)n1	.	-9	.	12	1	.	.	.
Cc1ccc(NC(=O)N2CCC(C(=O)c3ccc(F)cc3)CC2)cc1	.	-31	.	83*	0	96*	0.052	5
O=C(CN(CC1CCCO1)S(=O)(=O)c1ccc(S(=O)(=O)NC2CC2)cc1)Nc1ccccc1 (stereo unspecified)	0	14	-3	95*	-5	107*	-0.073	18
Cc1ccc(S(=O)(=O)N(C)C)cc1NC(=O)c1c(-c2c(F)cccc2Cl)noc1C	.	14	.	-21	0	.	.	.
Cc1ccc2nc(NC(=O)C3CCN(S(=O)(=O)c4cccc5nsnc45)CC3)sc2c1	0	?	28	39	0	.	.	.
CCCc1cc(=O)oc2cc(OC(C)C(=O)NCC3CCC(C(=O)O)CC3)ccc12 (stereo unspecified)	.	2	.	.	2	.	.	.
CCOc1ccc(CCNC(=O)CCS(=O)(=O)c2ccc(Br)cc2)cc1OCC	.	-6	.	54*	-1	92*	0.049	12
CCOc1ccc(CCNC(=O)CCc2nnc3ccc(N4CCCCC4)nn23)cc1OCC	.	18	.	86*	-2	109*	0.41	10
C=CCOc1ccc(-c2nc3c(c(=O)[nH]c(=O)n3Cc3ccccc3)n2CCCOC)cc1	.	17	.	56*	0	65*	0.3	11
Cc1cccc(NC(=O)Cc2coc3ccc4ccccc4c23)n1	0	-6	6	57*	0	88*	-0.14	14
COc1ccc(CCNC(=O)C2CCC(CNS(=O)(=O)c3ccccc3)CC2)cc1OC (stereo unspecified)	-1	1	2	15	.	.	.	.
CCOC(=O)N1CCN(Cc2ccc(O)c3ncccc23)CC1	1	34	0	2	.	.	.	.
Cc1cc(NC(=O)c2c(C)noc2C)no1	.	-35	.	11	2	.	.	.
CC(C)n1c(O)c(N=NC(=O)C2COc3ccccc3O2)c2ccccc21 (stereo unspecified)	0	17	10	52*	-3	-1	-1.1	.
CCN(CC)S(=O)(=O)c1cc(NC(=O)C(C)OC(=O)c2[nH]c(C)c(C(C)=O)c2C)ccc1C (stereo unspecified)	-1	22	95*	128*	14	51	-0.37	.
CSc1ccccc1NC(=O)C1=CC(c2cccs2)=NS(=O)(=O)N1C	.	-3	.	74*	-2	105*	0.14	14
Cc1nc(N/N=C/c2ccc(O)cc2O)cc(N2CCOCC2)n1	.	13	.	13	0	.	.	.
Cc1ccc(NC(=O)Nc2cccnc2)cc1Cl	.	-4	.	18	6	.	.	.
CN(C)Cc1ccc(O)c(CCc2ccccc2)n1	0	-8	1	52*	-1	-2	0.21	.
COc1ccc(N(C(=O)CCl)C(C(=O)NCCc2ccccc2)c2cccs2)cc1Cl (stereo unspecified)	0	63*	100*	127*	-4	?	34*	.
Oc1ccccc1CN1CCCC(N2CCN(c3cccc(C(F)(F)F)c3)CC2)C1 (stereo unspecified)	.	24	.	-5	1	.	.	.
COc1ccc(C2CC(c3ccccc3)=NN2C(=O)COC(=O)C2CC2)cc1 (stereo unspecified)	0	17	4	16	0	.	.	.
Cc1ccc(-c2c(C)nn3c(N4CCOCC4)cc(C)nc23)cc1	.	-7	.	71*	0	108*	0.36	4
Cc1ccsc1/C=N/Nc1nc2ccccc2[nH]1	0	20	50	-8	-1	.	.	.
N#CC1=C(N)Oc2cc(N)ccc2C1c1cccnc1 (stereo unspecified)	1	9	-7	-24	-1	.	.	.
Cc1ccccc1CN1CCN(C2CCC2)CC1CCO (stereo unspecified)	.	-14	.	-8	0	.	.	.
CN(CC(=O)NCCc1ccccc1)Cc1ccco1	.	-3	.	-11	1	.	.	.
